Sampled rows, rich in hits. Any-hit rate of the full collection: about 2.8%.
T cruzi inh = T. cruzi replication inhibition; T. cruzi beta-gal in NIH3T3, luminescence, 90 h; inhibition, % (test concentration not listed); 1.4% of 300,000 active; AID 1885;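 active = mean inhibition across valid replicates above about 55%, limit read from the data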;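 note: signal also drops with host cell toxicity which is not excluded here; 0% = plate median of DMSO wells and 100% = zero luminescence signal; higher percent means less beta-gal luminescence so fewer parasites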
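System: Mouse NIH/3T3 fibroblasts infected with β-gal-expressing T. cruzi Tulahuen C4 | Quantity: NIH/3T3 cells, 5,000 per well | Reagent: 5000 reporter trypomastigotes per well | Dosing: Compound pinned at 50 nL/well, DMSO | Schedule: 3 h host attachment, then at least 90 h co-culture | Detection: GalScreen luminescence, 60 min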
PP1 counter = PP1-alpha (human) inhibition in PP5 counter-screen; purified PP1alpha, OMFP fluorescence; inhibition, % at 6.7 µM; 0.9% of 320,000 active;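 active = inhibition above the mean inhibition of all tested compounds plus 3 SD, computed separately for each screening campaign, cut at about 15% in these data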
p-CIP stab down = p/CIP protein destabilization; F442A p/CIP-EGFP cells, EGFP fluorescence, 16 h; decrease of EGFP signal, % at 10 µM; 0.01% of 290,000 active; AID 1984;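 active = EGFP signal decrease of at least 30% at 10 µM or well 3 SD below plate mean, unless failing retest; inactive = the rest, including hits failing retest or dose response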
UBC13 polyUb = inhibitors of human UBC13 polyubiquitin chain formation | AID 485273 | TR-FRET | P61088 | 0.47% of 330,000 active | inhibition, % at 20 µM; in the data active = inhibition above about 45%, passing the limit was not always enough
Target sequence (P61088 whole entry, looked up): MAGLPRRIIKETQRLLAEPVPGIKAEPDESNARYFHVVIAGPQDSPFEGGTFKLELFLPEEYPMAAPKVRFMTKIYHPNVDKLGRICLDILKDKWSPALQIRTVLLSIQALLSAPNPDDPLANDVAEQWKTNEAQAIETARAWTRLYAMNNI
AI-2 QS mod = modulators of Vibrio harveyi AI-2 quorum sensing system. AID 2094. 0.4% of 300,000 active. Vibrio harveyi JMH597 AI-2 luminescence/OD600 ratio, 9 h; active compounds read low; strain lacks LuxN and CqsS sensors; 0 = neutral-control median. activity change, % at 7.5 µM; in the data active = activity change below about -75%, passing the limit was not always enough;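 note: luminescence divided by OD600 gain over 9 h not by final OD600 alone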
PP1 confirm = human PP1 phosphatase inhibition, confirmation; inhibition, % at 6.7 µM; 52% of 1,900 active; purified PP1alpha, OMFP substrate fluorescence; shares compounds with PP1 counter;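 active = mean PP1 inhibition above a set limit taken from the earlier primary screen, cut at about 15% in these data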
PP5 inh counter = counter-screen for PP1 inhibitors: human PP5 phosphatase inhibition; purified PP5c, OMFP fluorescence; inhibition, % at 6.7 µM; 4% of 1,900 active; shares compounds with PP1 counter;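 active = mean PP5 inhibition over triplicate wells above about 9.5% taken from the earlier PP1 screen, limit read from the data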
* hit, by the source's call.

Screening Cc1cc(OCC(=O)Nc2ccc(N3CCCC3)cc2)cc(C)c1Cl returned T cruzi inh 1.8, PP1 counter 17.7*, p-CIP stab down 1.9, UBC13 polyUb 2.9, AI-2 QS mod inconclusive, PP1 confirm -2.4 and PP5 inh counter 0.4.
Cc1ccc(Nc2cc(C)nn2-c2nc(C)cc(=O)[nH]2)cc1 was read as T cruzi inh 56.0*, PP1 counter 26.4*, p-CIP stab down -5.7, UBC13 polyUb -28.3, AI-2 QS mod -159.6*, PP1 confirm 20.2* and PP5 inh counter 1.2.
Screening O=C(COC(=O)CNC(=O)c1ccccc1Cl)Nc1ccccc1Cl returned PP1 counter -2.4 and UBC13 polyUb -0.9.
COc1cccc(OC)c1C(=O)Nc1nc2ccc(S(C)(=O)=O)cc2s1 was read as T cruzi inh -1.1, PP1 counter -1.5, p-CIP stab down 6.1, UBC13 polyUb 9.5 and AI-2 QS mod 12.3.
For CC(N=C1NS(=O)(=O)c2ccccc21)C(=O)NCc1ccc(F)cc1 (stereo unspecified) the results were UBC13 polyUb 7.2.
`Cc1cc(N2C(=O)C(O)=C(C(=O)c3cc4ccccc4o3)C2c2ccc([N+](=O)[O-])cc2)no1` (stereo unspecified) gave T cruzi inh -4.9, PP1 counter 30.1*, p-CIP stab down 1.4, UBC13 polyUb -0.9, AI-2 QS mod 11.5, PP1 confirm 16.2* and PP5 inh counter -2.5.
For Cc1cc(N/N=C/c2cccc(Cl)c2)nc(-n2nc(C)cc2C)n1 the results were T cruzi inh 32.7, PP1 counter 18.4*, p-CIP stab down -2.9, UBC13 polyUb 33.8, AI-2 QS mod 20.6, PP1 confirm 22.9* and PP5 inh counter -2.8.
c1ccc2c(c1)ccc1ccccc12 was read as UBC13 polyUb 12.1.
Screening CCCSc1nnc(NC(=O)CSc2sc3c(O)cc(=O)[nH]c3c2C#N)s1 returned T cruzi inh -10.2, PP1 counter 13.8, p-CIP stab down -11.5, UBC13 polyUb -12.5 and AI-2 QS mod 19.8.
CCCCC(=O)NC(c1cccs1)c1cc(Cl)c2cccnc2c1O (stereo unspecified) was read as T cruzi inh inconclusive, PP1 counter 19.5*, p-CIP stab down -29.6, UBC13 polyUb -43.2, AI-2 QS mod inconclusive, PP1 confirm 24.4* and PP5 inh counter -4.0.
Cc1nn(-c2ccccc2)c2nc(N)c(C#N)c(-c3ccc(O)c(O)c3)c12 was read as T cruzi inh 41.6, PP1 counter 3.9, p-CIP stab down 0.0, UBC13 polyUb 14.9 and AI-2 QS mod 8.8.
Screening COc1ccc(CN(C)C(=O)c2[nH]c(C)c(C(C)=O)c2C)c(OC)c1OC returned T cruzi inh -2.7, PP1 counter -5.5, p-CIP stab down 0.8, UBC13 polyUb 2.1 and AI-2 QS mod -4.9.
CC(C)Oc1cccc(C(=O)C2CCCN(C(=O)CCc3cnn(C)c3)C2)c1 (stereo unspecified) was read as T cruzi inh 4.4, PP1 counter -0.6, p-CIP stab down -9.6, UBC13 polyUb 3.8 and AI-2 QS mod -4.9.
`CCCOc1ccc(-c2c(C(=O)N/N=C/c3cccnc3)nnn2-c2nonc2N)cc1` gave T cruzi inh -15.9, PP1 counter 27.4*, p-CIP stab down -10.3, UBC13 polyUb -2.8, AI-2 QS mod 17.4, PP1 confirm 21.2* and PP5 inh counter -5.5.
`O=C(NCC1CCN(Cc2cccc(Cl)c2)CC1)Nc1ccccc1Cl` gave T cruzi inh 18.7, p-CIP stab down -0.2, UBC13 polyUb 10.9 and AI-2 QS mod 7.3.
Screening Cc1ccc(/C=C2\SC(=S)N(CCCC(=O)Nc3ccc(O)cc3)C2=O)cc1 returned T cruzi inh 35.2, PP1 counter 2.6, p-CIP stab down -7.8, UBC13 polyUb -3.0 and AI-2 QS mod 25.9.
`COc1cnc(-c2ccccn2)nc1Oc1ccccc1` gave T cruzi inh -1.0, PP1 counter 23.3*, p-CIP stab down 6.0, UBC13 polyUb -10.9, AI-2 QS mod 26.2, PP1 confirm 16.6* and PP5 inh counter -2.6.

Source: PubChem
